Data set [1] is described as follows: folding enthalpy; higher = less favourable; fluorescence melt of hairpins on a sequencing array, two-state fit. The conditions noted are these: sodium 0.088 M. The gist of the method:
(§1)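 On a sequenced MiSeq flow cell, library hairpins with annealed Cy3 and quencher oligos were imaged for Cy3 fluorescence in 2.5 °C steps up to 60 °C, in 50 mM Na-HEPES pH 8.0, 25 mM NaCl. Normalisation used pre-quench Cy3 and control constructs. Bootstrapped two-state fits gave melting temperature and folding enthalpy, combined by inverse variance across four replicates and with fitted temperatures raised by 9.35 °C to match UV melts.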

Data set [2] is described as follows: melting temperature; fluorescence melt of hairpins on a sequencing array, two-state fit, raised by 9.35 °C to match UV melts. Particulars: sodium 0.088 M. The method in brief:
as §1

Turning to GCACTGACGAAAGTCTGC (((..(((....)))))), the folding enthalpy in data set [1] was -14.3 kcal/mol. The Tm in data set [2] came out at 38.1 °C.
On the same counts, the results for GCACTGCCGAAAGGCTGC (((..(((....)))))) are -13.4 kcal/mol and 44.5 °C.
As for GCACTGCGAAAGCAAAGC ((..(((....)))..)), the folding enthalpy in data set [1] is -13.2 kcal/mol. In data set [2], the Tm came to 37.1 °C.
On the same counts, the results for GCACTGCGAAAGCAGAGC ((.((((....)))).)) are -20.7 kcal/mol and 65.9 °C.
In the case of GCACTGCGAAAGCCCTGC (((..((....))..))), in data set [1], the folding enthalpy was -12.5 kcal/mol. Further, in data set [2], the Tm came to 28.8 °C.
On the same counts, the results for GCACTGCGAAAGCCGCGC ((.(.((....)).).)) are -21 kcal/mol and 45.4 °C.
For the sequence GCACTGGGAAACCAATGC (((.(((....))).))), the folding enthalpy in data set [1] is -30.1 kcal/mol. For the same sequence, the Tm in data set [2] amounted to 40.3 °C.
On the same counts, the results for GCACTGGGAAACCAGCAC (..((((....))))..) are -10.1 kcal/mol and 27.3 °C.
For GCACTTCGAAAGAAATGC (((.(((....))).))), the folding enthalpy in data set [1] was -31.3 kcal/mol. In data set [2], the Tm was 42.3 °C.
For the sequence GCACTTCGAAAGAACTGC (((.(((....))).))), in data set [1], the folding enthalpy was -22.1 kcal/mol. Moreover, the Tm in data set [2] was determined as 34.4 °C.
In the case of GCACTTGGAAACAAGCGC ((.((((....)))).)), in data set [1], the folding enthalpy is -45 kcal/mol. Also, the Tm in data set [2] was 49.5 °C.
The like results for GCACTTGGAAACAAGTGC (((((((....))))))) were, in that order, -34.6 kcal/mol and 67.7 °C.
With GCAGAACCGAAAGGTTGC (((..(((....)))))), the folding enthalpy in data set [1] was -17.1 kcal/mol. The Tm in data set [2] came to 44.5 °C.
On the same counts, the results for GCAGAAGCGAAAGCTTGC (((..(((....)))))) are -16.2 kcal/mol and 47.2 °C.
The like results for GCAGAAGGAAACTCCTGC ((((.((....)).)))) were, in that order, -20.9 kcal/mol and 40.1 °C.
The like results for GCAGACGAAAGTCGATGC ((((((....)))..))) were, in that order, -17.6 kcal/mol and 45.4 °C.
As for GCAGACGGAAACGTCTAC (.(((((....))))).), the folding enthalpy in data set [1] was -14.1 kcal/mol. In addition, the Tm in data set [2] came to 42.7 °C.
On the same counts, the results for GCAGAGCCGAAAGGCTGC (((..(((....)))))) are -13.8 kcal/mol and 52.9 °C.
On the same counts, the results for GCAGAGCGAAAGCAATGC (((..((....))..))) are -21 kcal/mol and 53.9 °C.
The like results for GCAGAGCGAAAGCACAGC ((.(.((....)).).)) were, in that order, -15.6 kcal/mol and 42.9 °C.
Turning to GCAGAGCGAAAGCGCGGC ((.(.((....)).).)), the folding enthalpy in data set [1] is -20.9 kcal/mol. In addition, the Tm in data set [2] is 60.1 °C.
Take GCAGAGCGAAAGCTTAGC ((..(((....)))..)): in data set [1], the folding enthalpy is -17.5 kcal/mol. The Tm in data set [2] worked out at 41.7 °C.
On the same counts, the results for GCAGAGCGAAAGCTTTGC (((.(((....))).))) are -53.2 kcal/mol and 56.1 °C.
Take GCAGAGGCGAAAGCCTGC (((..(((....)))))): the folding enthalpy in data set [1] is -14.5 kcal/mol. For the same sequence, the Tm in data set [2] amounted to 56.7 °C.
The like results for GCAGAGGGAAACCCCTGC ((((.((....)).)))) were, in that order, -33.7 kcal/mol and 49 °C.
On the same counts, the results for GCAGATGCGAAAGCATGC (((..(((....)))))) are -13.6 kcal/mol and 47.9 °C.
In the case of GCAGATGGAAACGTTTGC (((.(.(....).).))), the folding enthalpy in data set [1] is -12.6 kcal/mol. In data set [2], the Tm is 28.9 °C.
GCAGCACGAAAGTGTTGC (((.(((....))).))): the folding enthalpy in data set [1] was -37.2 kcal/mol. The Tm in data set [2] was 60.6 °C.
Consider GCAGCAGCGAAAGCTTGC (((..(((....)))))), for which the folding enthalpy in data set [1] was -13.6 kcal/mol. Also, the Tm in data set [2] was found to be 43.5 °C.
With GCAGCAGGAAACTACTGC ((((.((....)).)))), the folding enthalpy in data set [1] was -30.5 kcal/mol. For the same sequence, the Tm in data set [2] was 45.5 °C.
The like results for GCAGCCCCGAAAGGGTGC (((..(((....)))))) were, in that order, -16.5 kcal/mol and 53.4 °C.
On the same counts, the results for GCAGCCCGAAAGGGTGC (((.(((....)))))) are -20.6 kcal/mol and 64.4 °C.
In the case of GCAGCCGAAAGGCCGTGC ((((((....)))..))), in data set [1], the folding enthalpy is -13.3 kcal/mol. Also, in data set [2], the Tm was found to be 41.9 °C.
As for GCAGCCGCGAAAGCGTGC (((..(((....)))))), the folding enthalpy in data set [1] was -8.84 kcal/mol. Further, the Tm in data set [2] was 48.4 °C.
GCAGCCGGAAACGGTTGC (((.(((....))).))): the folding enthalpy in data set [1] is -50.1 kcal/mol. The Tm in data set [2] was 64.8 °C.
Regarding GCAGCGACGAAAGTCTGC (((..(((....)))))), the folding enthalpy in data set [1] was -16.1 kcal/mol. The Tm in data set [2] amounted to 48.3 °C.
